pIC50: −log10 of the molar value.
Key:
DU-145 = assay: Cytotoxicity against human DU145 cells by SRB assay; format: functional
NCI-H460 = assay: Cytotoxicity against human NCI-H460 cells by SRB assay; format: functional
SK-OV-3 = assay: Cytotoxicity against human SKOV3 cells by SRB assay; format: functional
[1] = Inhibition of bovine brain tubulin assembly after 20 mins; set-up: species or system Bos taurus
In short: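 Bovine brain tubulin (10 µM) was preincubated with varying compound concentrations in glutamate buffer at 30 °C and then cooled to 0 °C. GTP was added, and the mixtures were warmed to 30 °C in a recording spectrophotometer. Assembly was followed turbidimetrically.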

pIC50 [1]	SMILES	GI50 (DU-145) [µM]	GI50 (NCI-H460) [nM]	GI50 (SK-OV-3) [nM]
	COc1cc(/C=C\c2ccc(OC)c(O[C@@H]3O[C@H](C(=O)O)[C@@H](O)[C@H](O)[C@H]3O)c2O)cc(OC)c1OC	3.3	1800	2100
	COc1ccc(/C=C/c2cc(OC)c(OC)c(OC)c2)c(O[C@@H]2O[C@H](C(=O)O)[C@@H](O)[C@H](O)[C@H]2O)c1O	> 88	26000	30000
	COc1cc(/C=C/c2ccc(OC)c(O[C@@H]3O[C@H](C(=O)O)[C@@H](O)[C@H](O)[C@H]3O)c2O)cc(OC)c1OC	> 98	26000	> 85000
5.96	COc1ccc(/C=C\c2cc(OC)c(OC)c(OC)c2)c(O)c1O [COMBRETASTATIN A-1]	0.013	46	
	COc1ccc(/C=C\c2cc(OC)c(OC)c(OC)c2)cc1O [COMBRETASTATIN A4]	0.001		
	COc1ccc(/C=C\c2cc(OC)c(OC)c(OC)c2)c(O[C@@H]2O[C@H](C(=O)O)[C@@H](O)[C@H](O)[C@H]2O)c1O	4.4	3000	2300

Source: ChEMBL document CHEMBL1165983, “Regio- and stereospecific synthesis of mono-beta-d-glucuronic acid derivatives of combretastatin A-1” (J Nat Prod, 2010)
